Among the data in ChEMBL document CHEMBL1150381, “Effects of amide constituents from pepper on adipogenesis in 3T3-L1 cells” (Bioorg Med Chem Lett, 2008) are Activity values, retold here.

The source made the active and inactive calls. No cut-off for these calls is given here.

For data set [1], the system named is 3T3-L1. The experiment in a line: Antidiabetic activity in mouse 3T3L1 cells assessed as enhancement of triglyceride accumulation at 1 uM. It counts as functional. In outline: (§1)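 3T3-L1 cells (5.0 × 10^4/well) in DMEM + 10% FCS; after 24 h differentiated 72 h in high-glucose DMEM/10% FCS with 1 µM dexamethasone, 0.5 mM IBMX, 5 µg/mL insulin, then maintenance medium (10% FCS, 5 µg/mL insulin) 4 days. Compound in DMSO (final 0.1%) in both media. Day 8: cells sonicated in water, triglyceride measured by enzymatic kit; means ± SEM, n = 4.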

Data set [2] concerns 3T3-L1. The experiment in a line: Antidiabetic activity in mouse 3T3L1 cells assessed as enhancement of triglyceride accumulation at 3 uM. The format is functional. In outline:
as §1

The subject of data set [3] is 3T3-L1. Description: Antidiabetic activity in mouse 3T3L1 cells assessed as enhancement of triglyceride accumulation at 10 uM. It counts as functional. In outline: as §1
Data set [4] concerns 3T3-L1. Description: Antidiabetic activity in mouse 3T3L1 cells assessed as enhancement of triglyceride accumulation at 30 uM. It counts as functional. In outline:
as §1

In data set [5] the test system is 3T3-L1. Description: Increase in 2-deoxyglucose uptake in mouse 3T3L1 cells by liquid scintillation counter. It counts as functional, cell-based. In outline:
(§2)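 Cells differentiated as for triglyceride assay with compound in DMSO (final 0.1%) in differentiation and maintenance media. Day 8: serum-free 4 h, KRP buffer wash, 20 min with 100 nM insulin, then 0.1 mM 2-deoxyglucose plus [3H]2-deoxyglucose (1 µCi/mL) 10 min at 37 °C. Lysed in 1 M NaOH, neutralized, scintillation counted; cytochalasin B (20 µM) nonspecific uptake subtracted.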

Data set [6] deals with 3T3-L1. Description: Increase in 2-deoxyglucose uptake in mouse 3T3L1 cells at 3 uM by liquid scintillation counter. It counts as functional, cell-based. In outline: as §2
The subject of data set [7] is 3T3-L1. The experiment in a line: Induction of adiponectin release to medium in mouse 3T3L1 cells at 10 uM by ELISA. The format is functional, cell-based. In outline: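 3T3-L1 cells (5.0 × 10^4/well) differentiated, then maintenance medium 4 days; compound in DMSO (final 0.1%) present in media; on day 8 adiponectin in culture medium quantified by ELISA.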
(An ELISA detects its analyte on a solid surface through an enzyme-linked reagent.)

Data set [8] concerns 3T3-L1. The experiment in a line: Increase in adiponectin mRNA expression in mouse 3T3L1 cells at 10 uM after 4 days by RT-PCR. It counts as functional, cell-based. In outline:
(§3)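 3T3-L1 cells (1.0 × 10^6/well) in DMEM + 10% FCS, differentiated with compound; control 0.1% DMSO; mRNA levels of adiponectin, PPARγ2, GLUT4, IRS-1 assessed; means ± SEM, n = 3.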

The test system of data set [9] is 3T3-L1. Description: Increase in GLUT4 mRNA expression in mouse 3T3L1 cells after 4 days by RT-PCR. The format is functional, cell-based. In outline:
as §3

The test system of data set [10] is 3T3-L1. Description: Increase in PPARgamma2 mRNA expression in mouse 3T3L1 cells after 4 days by RT-PCR. It counts as functional, cell-based. In outline:
as §3

Data set [11] deals with 3T3-L1. The experiment in a line: Increase in IRS1 mRNA expression in mouse 3T3L1 cells at 30 uM after 4 days by RT-PCR. The format is functional, cell-based. In outline:
as §3

Data set [12] has as its system 3T3-L1. Description: Cytotoxicity against mouse 3T3L1 cells at 30 uM. It counts as cell-based. Particulars: 3t3-l1, 30 µM. In outline: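 Cells differentiated and treated through day 8 as in triglyceride assay; cytotoxicity at 30 µM judged by cell detachment from culture plate surface.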

Turning to `O=C(CCCCCC/C=C/c1ccc2c(c1)OCO2)N1CCCCC1` [PIPERROLEIN B], the Activity is -2.8% in the data set on 3T3-L1 [1], 30.3% in the data set on 3T3-L1 [2], 20.9% in the data set on 3T3-L1 [3] and 9.4% with 3T3-L1 [4].
As for `CCCCCCC/C=C/C=C/C(=O)NCC(C)C`, the Activity with 3T3-L1 [1] is 10.1%; with 3T3-L1 [2], 16.3%; in the data set with 3T3-L1 [3], 11.1%; in the data set with 3T3-L1 [4], 15.3%.
For `CC(C)CNC(=O)/C=C/C=C/CC/C=C/c1ccc2c(c1)OCO2` [RETROFRACTAMIDE A], the Activity in the data set with 3T3-L1 [1] is 25.1%; in the data set with 3T3-L1 [2], 27.3%; in the data set on 3T3-L1 [3] it was 27.8%; with 3T3-L1 [4], 33.3%; in the data set on 3T3-L1 [5], “Dose-dependent effect”. Besides, the result in the data set on 3T3-L1 [6], in the data set with 3T3-L1 [7], in the data set on 3T3-L1 [8], in the data set with 3T3-L1 [9], in the data set with 3T3-L1 [10] and with 3T3-L1 [11] was Active.
With `CCCCC/C=C/C=C/C(=O)NCC(C)C` [PELLITORIN], the Activity was 4.4% in the data set on 3T3-L1 [1], 18.2% with 3T3-L1 [2], 10% in the data set with 3T3-L1 [3] and 6.2% in the data set with 3T3-L1 [4].
With `CC(C)CNC(=O)/C=C/C=C/CCCC/C=C/c1ccc2c(c1)OCO2` [RETROFRACTAMIDE B], the Activity with 3T3-L1 [1] amounted to 18.8%; in the data set on 3T3-L1 [2] it was 29.9%; in the data set with 3T3-L1 [3], 28.4%; in the data set with 3T3-L1 [4], 27.6%.
As for `O=C(/C=C/C=C/CCCCCC/C=C/c1ccc2c(c1)OCO2)N1CCCCC1` [PIPERCHABAMIDE C], the Activity is recorded as 9.4% in the data set on 3T3-L1 [1], 17.6% with 3T3-L1 [2], -10.2% in the data set on 3T3-L1 [3] and -11% with 3T3-L1 [4].
The like results for `CCCCCCCCCCCCC/C=C/C=C/C(=O)NCC(C)C` were, in that order, 14.1%, 3.3%, 19.6% and 20.6%.
The like results for `O=C(/C=C/C=C/c1ccc2c(c1)OCO2)N1CCCCC1` [PIPERINE] were, in that order, -1.2%, -3.9%, -14.2% and -1.2%.
The like results for `CCOC(=O)/C=C/C=C/CC/C=C/c1ccc2c(c1)OCO2` were, in that order, 2.9%, 2.9%, 1.2% and 8.7%.
For `O=C(/C=C/CCc1ccc2c(c1)OCO2)N1CCCCC1` [PIPERANINE], the Activity with 3T3-L1 [1] is on record as 20.4%; in the data set with 3T3-L1 [2], 19.1%; in the data set with 3T3-L1 [3], 13.1%; with 3T3-L1 [4], 8.3%.
With `O=C(/C=C/C=C/CCCC/C=C/c1ccc2c(c1)OCO2)N1CCCCC1` [PIPERUNDECALIDIENE], the Activity with 3T3-L1 [1] is listed as -13%; in the data set with 3T3-L1 [2], -7.3%; with 3T3-L1 [3], 7.3%; with 3T3-L1 [12], -60.8%.
For `CC(C)CNC(=O)/C=C/CCCCCC/C=C/c1ccc2c(c1)OCO2` [PIPERCHABAMIDE D], the Activity with 3T3-L1 [1] worked out at 1.7%; with 3T3-L1 [2] it was 8%; with 3T3-L1 [3] it was 8.5%; with 3T3-L1 [4] it was 4.7%.
The like results for `CC(C)CNC(=O)/C=C/C=C/CCCCCC/C=C/c1ccc2c(c1)OCO2` [GUINEENSINE] were, in that order, 1.5%, 9.7%, 0.8% and 2%.
With `O=C(/C=C/CCCCCC/C=C/c1ccc2c(c1)OCO2)N1CCCCC1` [PIPERCHABAMIDE B], the Activity with 3T3-L1 [1] is on record as -14.1%; in the data set on 3T3-L1 [2] it was -2.2%; in the data set with 3T3-L1 [3], -3.5%; with 3T3-L1 [12] it was -30.3%.
With `O=C(/C=C/C=C/CC/C=C/c1ccc2c(c1)OCO2)N1CCCCC1` [DEHYDROPIPERNOLINE], the Activity in the data set on 3T3-L1 [1] is 0.5%; in the data set on 3T3-L1 [2], 1.8%; with 3T3-L1 [3] it was 1.5%; with 3T3-L1 [12] it was -19.9%.
With `Cc1c(C)c2c(c(C)c1O)CCC(C)(COc1ccc(CC3SC(=O)NC3=O)cc1)O2` (centres undefined) [TROGLITAZONE], the Activity is reported as 33.8% in the data set on 3T3-L1 [1], 40.5% with 3T3-L1 [2] and 39.6% in the data set with 3T3-L1 [3]. The result in the data set on 3T3-L1 [6] was Active.
Regarding `CC(C)CNC(=O)/C=C/C=C/CCCCCCCC/C=C/c1ccc2c(c1)OCO2` [BRACHYSTAMIDE B], the Activity came to 11.1% with 3T3-L1 [1], 18.5% in the data set with 3T3-L1 [2], 16.8% in the data set on 3T3-L1 [3] and 13.7% in the data set on 3T3-L1 [4].
Turning to `CC(C)CNC(=O)/C=C/CCCC/C=C/c1ccc2c(c1)OCO2` [RETROFRACTAMIDE C], the Activity in the data set on 3T3-L1 [1] was 9.7%; with 3T3-L1 [2], 15%; in the data set on 3T3-L1 [3], 22.2%; in the data set with 3T3-L1 [4] it was 15.4%.
The like results for `O=C(O)/C=C/C=C/CC/C=C/c1ccc2c(c1)OCO2` were, in that order, -3.9%, 1.5%, 3.9% and -7.3%.
Take `COC(=O)/C=C/C=C/c1ccc2c(c1)OCO2` [METHYL PIPERATE]: the Activity is reported as 5.2% with 3T3-L1 [1], 17.8% in the data set with 3T3-L1 [2], 25.2% in the data set with 3T3-L1 [3] and 17.1% in the data set on 3T3-L1 [4].
The like results for `CCCCC/C=C\CCCCCCCC/C=C/C=C/C(=O)NCC(C)C` were, in that order, -3%, -7.2%, 7.2% and 20.2%.
For the molecule `O=C(/C=C/CCCC/C=C/c1ccc2c(c1)OCO2)N1CCCCC1` [PIPERNONALINE], the Activity was 1% in the data set with 3T3-L1 [1], 5.4% with 3T3-L1 [2], 10.5% in the data set with 3T3-L1 [3] and -61.2% with 3T3-L1 [12].
As for `CC(C)CNC(=O)/C=C/C=C/c1ccc2c(c1)OCO2` [PIPERLONGUMININE], the Activity in the data set with 3T3-L1 [1] turned out to be 19.5%; in the data set with 3T3-L1 [2], 28.1%; with 3T3-L1 [3] it was 31.8%; in the data set on 3T3-L1 [4] it was 20.4%.
